This note sets out measurements from ChEMBL document CHEMBL4196113, “Discovery of a First-in-Class Gut-Restricted RET Kinase Inhibitor as a Clinical Candidate for the Treatment of IBS” (ACS Med Chem Lett, 2018).

For data set [1], the system named is Salmonella typhimurium. As to the kind of experiment: Genotoxicity in Salmonella typhimurium TA98 by Ames test. Conditions: salmonella enterica subsp. enterica serovar typhimurium. Format: toxicity, organism-based.
The target in data set [2] is Proto-oncogene tyrosine-protein kinase receptor Ret (Rattus norvegicus, UniProt G3V9H8). As to the kind of experiment: Binding affinity to RET in Sprague-Dawley rat colon tissue cell lysate using sepharose beads incubated for 45 mins by LC-MS/MS based chemoproteomics assay. In a few lines:
(§1)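 Colon tissue was isolated from rats and analysed by kinobead chemoproteomics. Compound competed with the beads for kinase binding. Apparent affinity is reported as pKdapp and converted to Kd.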

Data set [3] deals with T1, Epithelial discoidin domain-containing receptor 1 (Rattus norvegicus, UniProt Q63474).
T1 sequence (Q63474 whole entry): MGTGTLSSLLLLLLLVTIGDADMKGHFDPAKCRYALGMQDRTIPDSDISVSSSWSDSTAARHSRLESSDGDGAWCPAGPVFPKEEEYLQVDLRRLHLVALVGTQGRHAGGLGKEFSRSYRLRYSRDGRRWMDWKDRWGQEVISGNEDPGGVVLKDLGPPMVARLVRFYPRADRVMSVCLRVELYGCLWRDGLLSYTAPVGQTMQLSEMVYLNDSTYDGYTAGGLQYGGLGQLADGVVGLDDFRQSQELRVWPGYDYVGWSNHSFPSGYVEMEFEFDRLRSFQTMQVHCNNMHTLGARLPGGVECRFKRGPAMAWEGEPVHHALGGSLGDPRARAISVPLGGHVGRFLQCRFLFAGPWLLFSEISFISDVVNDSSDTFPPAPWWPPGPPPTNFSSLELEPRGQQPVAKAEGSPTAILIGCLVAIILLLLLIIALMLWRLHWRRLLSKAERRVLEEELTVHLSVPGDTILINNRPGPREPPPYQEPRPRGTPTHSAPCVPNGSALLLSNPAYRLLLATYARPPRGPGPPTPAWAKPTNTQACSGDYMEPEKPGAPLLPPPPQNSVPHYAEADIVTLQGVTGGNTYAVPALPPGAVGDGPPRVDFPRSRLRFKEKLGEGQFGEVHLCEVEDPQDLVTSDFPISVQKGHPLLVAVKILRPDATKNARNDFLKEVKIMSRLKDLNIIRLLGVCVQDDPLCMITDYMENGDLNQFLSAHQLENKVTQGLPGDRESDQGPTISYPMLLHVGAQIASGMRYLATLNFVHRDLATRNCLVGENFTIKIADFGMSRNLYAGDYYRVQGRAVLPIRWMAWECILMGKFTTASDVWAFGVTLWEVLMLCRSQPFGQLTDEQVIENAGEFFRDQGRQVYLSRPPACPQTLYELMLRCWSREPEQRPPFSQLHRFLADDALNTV
Briefly: Binding affinity to DDR1 in Sprague-Dawley rat colon tissue cell lysate using sepharose beads incubated for 45 mins by LC-MS/MS based chemoproteomics assay. In a few lines: as §1

The nature of data set [4]: Binding affinity to DDR2 in Sprague-Dawley rat colon tissue cell lysate using sepharose beads incubated for 45 mins by LC-MS/MS based chemoproteomics assay. Put shortly: as §1
The nature of data set [5]: Solubility of the compound by CLND method. It counts as physicochemical. In a few lines:
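Kinetic solubility was measured by chemiluminescent nitrogen detection.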

The nature of data set [6]: Solubility of the compound in FaSSIF after 4 hrs. Format: physicochemical. Put shortly: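 Solubility was measured in fasted state simulated intestinal fluid after 4 h.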
A short description of data set [7]: AUC in Sprague-Dawley rat at 0.06 mg/kg, iv administered via bolus. As to conditions: in vivo. It counts as ADME, organism-based. Put shortly: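 Male Sprague–Dawley rats received a single IV bolus. Compound was formulated as a clear solution at 0.04 mg/mL in DMSO/6% HP-beta-CD (5:95), pH 7. AUC was derived from the plasma concentration–time curve.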
Data set [8] in a line: Cmax in colon contents of Sprague-Dawley rat at 10 mg/kg, po bid administered 7 doses over 3.5 days. Format: ADME, organism-based, Colon content. Further details: dose 10 mg/kg, route oral. Put shortly:
(§2)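 Satellite rats from the colonic hypersensitivity dosing regimen received 10 mg/kg orally twice daily, seven doses over 3.5 days. Concentrations were measured in colon contents, duodenum, jejunum, ileum, colon tissue homogenate and plasma. Cmax (ng/mL) and Tmax (h) were taken from the full time–concentration profiles.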

Data set [9] in a line: Cmax in duodenum of Sprague-Dawley rat at 10 mg/kg, po bid administered 7 doses over 3.5 days. It counts as ADME, organism-based. Further details: dose 10 mg/kg, route oral. In a few lines:
as §2

Data set [10] can be described thus: Cmax in jejunum of Sprague-Dawley rat at 10 mg/kg, po bid administered 7 doses over 3.5 days. It counts as ADME, organism-based. Details: dose 10 mg/kg, route oral. In a few lines: as §2
A short description of data set [11]: Cmax in ileum of Sprague-Dawley rat at 10 mg/kg, po bid administered 7 doses over 3.5 days. Format: ADME, organism-based. Details: dose 10 mg/kg, route oral. Put shortly:
as §2

Data set [12] in a line: Cmax in colon of Sprague-Dawley rat at 10 mg/kg, po bid administered 7 doses over 3.5 days. Format: ADME, organism-based. Further details: dose 10 mg/kg, route oral. In a few lines: as §2
Data set [13] can be described thus: Cmax in plasma of Sprague-Dawley rat at 10 mg/kg, po bid administered 7 doses over 3.5 days. Format: ADME, organism-based. Further details: dose 10 mg/kg, route oral. In a few lines:
as §2

The nature of data set [14]: Tmax in colon contents of Sprague-Dawley rat at 10 mg/kg, po bid administered 7 doses over 3.5 days. Format: ADME, organism-based, Colon content. In a few lines: as §2
Data set [15] in a line: Tmax in duodenum of Sprague-Dawley rat at 10 mg/kg, po bid administered 7 doses over 3.5 days. Format: ADME, organism-based. Put shortly: as §2
Data set [16] is described as follows: Tmax in jejunum of Sprague-Dawley rat at 10 mg/kg, po bid administered 7 doses over 3.5 days. It counts as ADME, organism-based. Put shortly:
as §2

Data set [17] in a line: Tmax in ileum of Sprague-Dawley rat at 10 mg/kg, po bid administered 7 doses over 3.5 days. It counts as ADME, organism-based. Put shortly:
as §2

Data set [18] in a line: Tmax in colon of Sprague-Dawley rat at 10 mg/kg, po bid administered 7 doses over 3.5 days. It counts as ADME, organism-based. In a few lines: as §2
A short description of data set [19]: Tmax in plasma of Sprague-Dawley rat at 10 mg/kg, po bid administered 7 doses over 3.5 days. It counts as ADME, organism-based. Put shortly: as §2
Data set [20] has as its system Rattus norvegicus. Briefly: Reduction in acetic acid-induced acute visceral afferent neuron sensitization in Sprague-Dawley rat acute colonic hypersensitivity model assessed as decrease in visceromotor response to colorectal distension by measuring number of abdominal contractions at 10 mg/kg, po bid administered for 3.5 days followed by acetic acid induction for 60 mins administered 5 mins post last compound dose and measured for 10 mins. It counts as functional, organism-based. Put shortly:
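Acetic acid enema at low concentration gave a transient, noninflammatory sensitization of colonic afferents. Colorectal distension then evoked a visceromotor response, scored visually as abdominal contractions. Rats (n = 7 per group) were dosed orally at 10 mg/kg twice daily for 3.5 days and compared with acetic acid/vehicle controls. Analysis used repeated-measure two-way ANOVA with Bonferroni post-test.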

Data set [21] has as its target Vascular endothelial growth factor receptor 2 (Homo sapiens, UniProt P35968). Briefly: Inhibition of human KDR using cisbio TK biotin-peptide as substrate preincubated for 30 mins followed by substrate addition measured after 30 mins by HTRF assay.

≈ marks a conversion by molar mass, not a printed value. Calls of active or inactive are those of the source. No cut-off for these calls is given here.

Chain of Proto-oncogene tyrosine-protein kinase receptor Ret (G3V9H8 whole entry): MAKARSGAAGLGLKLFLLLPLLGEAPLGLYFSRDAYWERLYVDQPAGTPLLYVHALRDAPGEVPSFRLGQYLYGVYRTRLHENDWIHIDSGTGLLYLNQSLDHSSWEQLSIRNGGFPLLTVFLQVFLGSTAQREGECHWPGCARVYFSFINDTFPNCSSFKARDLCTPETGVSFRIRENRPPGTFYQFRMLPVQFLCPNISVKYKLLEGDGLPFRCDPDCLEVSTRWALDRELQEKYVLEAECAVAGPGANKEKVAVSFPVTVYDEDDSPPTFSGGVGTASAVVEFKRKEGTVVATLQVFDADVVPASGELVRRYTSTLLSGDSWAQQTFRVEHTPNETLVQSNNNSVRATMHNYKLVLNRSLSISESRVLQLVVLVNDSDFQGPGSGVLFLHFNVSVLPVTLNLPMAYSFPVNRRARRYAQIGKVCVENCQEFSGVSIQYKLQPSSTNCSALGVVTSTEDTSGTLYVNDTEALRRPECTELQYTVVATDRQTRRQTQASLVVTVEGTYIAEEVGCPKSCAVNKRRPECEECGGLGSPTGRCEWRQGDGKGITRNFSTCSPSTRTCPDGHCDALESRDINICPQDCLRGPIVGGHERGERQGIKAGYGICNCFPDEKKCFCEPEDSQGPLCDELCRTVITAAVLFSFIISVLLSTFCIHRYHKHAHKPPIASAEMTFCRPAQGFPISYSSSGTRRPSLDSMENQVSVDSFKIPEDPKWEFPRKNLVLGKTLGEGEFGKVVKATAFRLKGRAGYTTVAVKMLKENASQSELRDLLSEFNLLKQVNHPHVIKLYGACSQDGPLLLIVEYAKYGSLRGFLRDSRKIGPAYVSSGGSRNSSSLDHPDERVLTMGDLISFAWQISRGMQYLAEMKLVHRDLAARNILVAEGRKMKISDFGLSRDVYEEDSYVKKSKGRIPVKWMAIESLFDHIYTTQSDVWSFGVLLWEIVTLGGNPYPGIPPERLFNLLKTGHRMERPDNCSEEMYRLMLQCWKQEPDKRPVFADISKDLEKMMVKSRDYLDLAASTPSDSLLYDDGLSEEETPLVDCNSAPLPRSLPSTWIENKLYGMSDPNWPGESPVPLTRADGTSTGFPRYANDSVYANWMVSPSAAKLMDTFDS
Chain of Vascular endothelial growth factor receptor 2 (P35968 whole entry): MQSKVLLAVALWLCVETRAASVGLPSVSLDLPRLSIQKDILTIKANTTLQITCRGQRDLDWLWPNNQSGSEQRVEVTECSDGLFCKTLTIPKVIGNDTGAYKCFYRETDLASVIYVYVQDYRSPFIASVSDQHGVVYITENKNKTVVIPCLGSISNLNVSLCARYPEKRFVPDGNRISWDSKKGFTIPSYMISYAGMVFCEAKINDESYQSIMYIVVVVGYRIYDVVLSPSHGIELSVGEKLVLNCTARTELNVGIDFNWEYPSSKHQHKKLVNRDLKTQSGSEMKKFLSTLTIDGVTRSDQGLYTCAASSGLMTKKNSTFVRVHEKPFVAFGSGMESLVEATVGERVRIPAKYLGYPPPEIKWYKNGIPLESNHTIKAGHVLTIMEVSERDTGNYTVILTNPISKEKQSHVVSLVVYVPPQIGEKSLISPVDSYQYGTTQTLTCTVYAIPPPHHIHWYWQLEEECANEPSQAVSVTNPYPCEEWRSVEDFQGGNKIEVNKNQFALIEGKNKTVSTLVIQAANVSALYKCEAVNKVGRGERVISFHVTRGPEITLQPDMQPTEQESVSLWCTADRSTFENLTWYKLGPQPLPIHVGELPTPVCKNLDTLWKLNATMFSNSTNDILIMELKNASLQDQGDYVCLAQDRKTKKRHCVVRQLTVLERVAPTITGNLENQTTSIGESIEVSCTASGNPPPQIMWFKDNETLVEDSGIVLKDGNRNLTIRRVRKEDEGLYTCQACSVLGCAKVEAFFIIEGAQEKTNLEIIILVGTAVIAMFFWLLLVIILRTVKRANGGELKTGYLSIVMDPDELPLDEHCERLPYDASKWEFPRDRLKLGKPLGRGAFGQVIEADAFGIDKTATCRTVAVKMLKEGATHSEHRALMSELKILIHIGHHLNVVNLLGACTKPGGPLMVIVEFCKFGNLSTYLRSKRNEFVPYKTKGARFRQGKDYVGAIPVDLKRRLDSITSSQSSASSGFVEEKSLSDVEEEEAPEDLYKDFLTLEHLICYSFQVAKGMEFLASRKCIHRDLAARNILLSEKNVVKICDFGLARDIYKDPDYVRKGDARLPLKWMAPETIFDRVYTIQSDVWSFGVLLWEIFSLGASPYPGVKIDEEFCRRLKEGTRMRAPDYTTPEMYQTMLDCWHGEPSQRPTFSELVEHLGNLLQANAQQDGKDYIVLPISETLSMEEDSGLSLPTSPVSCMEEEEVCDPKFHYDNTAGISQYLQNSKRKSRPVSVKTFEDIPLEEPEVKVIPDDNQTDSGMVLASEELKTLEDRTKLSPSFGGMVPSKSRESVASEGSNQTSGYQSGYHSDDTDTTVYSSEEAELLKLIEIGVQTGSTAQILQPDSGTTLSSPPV

On to `COc1cc(-c2ccc(N)c(F)c2)c[nH]c1=O`, for which the Activity result in [1] is “Toxic”.

With `CCOc1cc(-c2ccc(N)c(F)c2)c[nH]c1=O`, the Activity result in data set [1] was “Toxic”.

With `CCN1CCN(Cc2ccc(N)cc2C(F)(F)F)CC1`, the Activity entry in data set [1] is listed as “Toxic”.

As for `CCOc1cc(=O)[nH]cc1-c1ccc(CC(=O)Nc2cc(C(C)(C)C(F)(F)F)on2)c(F)c1` [GSK-3179106], in [1], the Activity entry was “Non-Toxic”. The values for the Kd in data set [2], in [3] and in [4] were 20 nM, 40 nM and 90 nM, respectively. Besides, in data set [5], the solubility (kinetic) is 21 µM (≈ 9.82 µg/mL). Also, the solubility at 4 h in data set [6] was 0.4 µg/mL (≈ 0.856 µM). Further, the exposure (AUC) in data set [7] was found to be 102 ng·h/mL. The Cmax was 288000 ng/mL in data set [8]; 15700 ng/mL in data set [9]; 12800 ng/mL in data set [10]; 5520 ng/mL in data set [11]; 3360 ng/mL in data set [12]; 40 ng/mL in data set [13]. Further, the Tmax came to 7 h in data set [14]; 0 h in data set [15]; 1 h in data set [16]; 2 h in [17]; 7 h in data set [18]; 4 h in [19]. In addition, in data set [20], the outcome was Active.

Regarding `CC(C)(c1cc(N)no1)C(F)(F)F`, in data set [1], the Activity entry was “Non-Toxic”.

For the compound `CCN1CCN(Cc2ccc(NC(=O)Nc3ccc(-c4ccnc(NC)c4)cc3)cc2C(F)(F)F)CC1`, the half-maximal inhibitory concentration (IC50) in data set [21] was above 1000 nM.

For `CCOc1cc(-c2ccc(N)cc2)c[nH]c1=O`, in [1], the Activity result is given as “Toxic”.
